Activity calls are given as the source filed them. The rule behind the calls is not given here.
Target: Adenosylhomocysteinase (Homo sapiens, UniProt P23526)
Assay: Inhibition of recombinant human S-adenosyl-L-homocysteine hydrolase assessed as hydrolysis of AdoHcy after 8 mins by HPLC analysis
Method in brief: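 Human recombinant enzyme (50 ng) added after test compound to 10 μM AdoHcy plus adenosine deaminase (4 units) in 50 mM phosphate buffer pH 7.2 with 1 mM EDTA. Incubated at 37 °C for 8 min, then stopped with 1 mol/L perchloric acid and centrifuged at 4 °C. Read-out is AdoHcy hydrolysis activity. IC50 given as mean ± standard error of triplicate determinations.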

IC50 [nM]	inhibition	SMILES
8.5		CCNCCNC(=O)CN(CC(=O)N(C)N1Cc2ccccc2C1)c1cc(Cl)ccc1Oc1ccc(Cl)cc1
70		CN(CCNC(=O)CN(CC(=O)N(C)C1Cc2ccccc2C1)c1cc(Cl)ccc1Oc1ccc(Cl)cc1)C(=O)OC(C)(C)C
1500		CN(C(=O)CN(CC(=O)NC1CCN(C(=O)OC(C)(C)C)C1)c1cc(Cl)ccc1Oc1ccc(Cl)cc1)C1Cc2ccccc2C1 (stereo unspecified)
60		CCN(CCNC(=O)CN(CC(=O)N(C)C1Cc2ccccc2C1)c1cc(Cl)ccc1Oc1ccc(Cl)cc1)C(=O)OC(C)(C)C
> 100000		CN(C(=O)CN(CC(=O)NCCN1CCCC1)c1cc(Cl)ccc1Oc1ccc(Cl)cc1)C1CCNCC1
	Active	CN(C(=O)CN(CC(=O)NC1CCCNC1)c1cc(Cl)ccc1Oc1ccc(Cl)cc1)C1Cc2ccccc2C1 (stereo unspecified)
640		CCN(C(=O)CN(CC(=O)NCCN1CCCC1)c1cc(Cl)ccc1Oc1ccc(Cl)cc1)C1Cc2ccccc2C1
150		CN(C(=O)CN(CC(=O)NCC1CCCCN1C(=O)OC(C)(C)C)c1cc(Cl)ccc1Oc1ccc(Cl)cc1)C1Cc2ccccc2C1 (stereo unspecified)
49		CC(C)N(CCNC(=O)CN(CC(=O)N(C)C1Cc2ccccc2C1)c1cc(Cl)ccc1Oc1ccc(Cl)cc1)C(=O)OC(C)(C)C
600		CN(C(=O)CN(CC(=O)NC[C@H]1CCCN1C(=O)OC(C)(C)C)c1cc(Cl)ccc1Oc1ccc(Cl)cc1)C1Cc2ccccc2C1
110		CN(C(=O)CN(CC(=O)NC[C@@H]1CCCN1C(=O)OC(C)(C)C)c1cc(Cl)ccc1Oc1ccc(Cl)cc1)C1Cc2ccccc2C1
	Active	CN(C(=O)CN(CC(=O)NC1CCNC1)c1cc(Cl)ccc1Oc1ccc(Cl)cc1)C1Cc2ccccc2C1 (stereo unspecified)
> 100000		CN(CCN1CCCC1)C(=O)CN(CC(=O)N(C)C1Cc2ccccc2C1)c1cc(Cl)ccc1Oc1ccc(Cl)cc1
2300		O=C(CN(CC(=O)N1CCCc2ccccc21)c1cc(Cl)ccc1Oc1ccc(Cl)cc1)NCCN1CCCC1
1200		CN(C(=O)CN(CC(=O)NC1CCCN(C(=O)OC(C)(C)C)C1)c1cc(Cl)ccc1Oc1ccc(Cl)cc1)C1Cc2ccccc2C1 (stereo unspecified)

Target: T1, Adenosylhomocysteinase (Rattus norvegicus, UniProt P10760)
T1 sequence (P10760 whole entry): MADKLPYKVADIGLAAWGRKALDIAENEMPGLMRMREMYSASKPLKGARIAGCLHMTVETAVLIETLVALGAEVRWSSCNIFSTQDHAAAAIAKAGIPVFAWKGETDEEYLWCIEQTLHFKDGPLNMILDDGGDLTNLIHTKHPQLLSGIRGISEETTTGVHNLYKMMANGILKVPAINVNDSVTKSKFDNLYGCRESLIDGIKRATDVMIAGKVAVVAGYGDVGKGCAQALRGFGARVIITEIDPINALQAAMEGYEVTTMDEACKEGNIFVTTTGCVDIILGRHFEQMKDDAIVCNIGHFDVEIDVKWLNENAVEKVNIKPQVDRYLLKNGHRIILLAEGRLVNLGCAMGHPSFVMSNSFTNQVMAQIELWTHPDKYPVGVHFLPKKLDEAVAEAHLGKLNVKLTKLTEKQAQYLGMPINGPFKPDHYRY
Assay: Reversible inhibition of rat liver S-adenosyl-L-homocysteine hydrolase
Assay type: tissue-based

Ki [nM]	SMILES
1000	Nc1ncnc2c1ncn2CC(O)CO (stereo unspecified)
